Source: ChEMBL document CHEMBL4004830 (J Med Chem, 2017)
pIC50, pKi: −log10 of the molar value. The source made the active and inactive calls. No cut-off for these calls is given here.

Experiments:
[1] = target: Cyclin-dependent kinase 4/cyclin D1 (Homo sapiens, UniProt P11802); test: Inhibition of CDK4/cyclin D1 (unknown origin) in presence of [gamma-33P]-ATP […]; assay type: protein-complex assay; settings: read-out: Ki(app)
CDK6/cyclin D3 = CDK6/cyclin D3 (Homo sapiens, UniProt Q00534); test: Inhibition of CDK6/cyclin D3 (unknown origin) in presence of [gamma-33P]-ATP […]; assay type: protein-complex assay; settings: read-out: Ki(app)
[2] = target: Cyclin-dependent kinase 1/cyclin B1 (Homo sapiens) (UniProt P06493+P14635); test: Inhibition of CDK1/cyclin B (unknown origin) in presence of [gamma-33P]-ATP […]; assay type: protein-complex assay
CDK9/cyclin T1 = CDK9/cyclin T1 (Homo sapiens, UniProt P50750); test: Inhibition of CDK9/cyclin T1 (unknown origin) in presence of [gamma-33P]-ATP […]; assay type: protein-complex assay; settings: read-out: Ki(app)
Homo sapiens [3] = organism: Homo sapiens; test: Selectivity ratio of Ki for CDK2/cyclin A (unknown origin) to Ki for CDK4/cyclin D1 (unknown origin)
In short: (§1)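 Apparent Ki for each CDK–cyclin complex (CDK4–cyclin D1, CDK6–cyclin D3, CDK2–cyclin A) calculated from the half-maximal inhibition (IC50) and that kinase's Km(ATP). The selectivity ratio is the CDK2 Ki divided by the CDK4 or CDK6 Ki.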

Homo sapiens [4] = organism: Homo sapiens; test: Selectivity ratio of Ki for CDK2/cyclin A (unknown origin) to Ki for CDK6/cyclin D3 (unknown origin); in short: as §1
MDA-MB-468 = test: Growth inhibition of human MDA-MB-468 cells after 72 hrs by resazurin or MTT assay; assay type: functional; settings: MDA-MB-468, 72 h
MV4-11 [5] = test: Cell cycle arrest in human MV4-11 cells assessed as accumulation at G2/M phase at 10 times GI50 after 24 hrs by propidium iodide staining based flow cytometry (reference value: 18.11%); assay type: functional
In short: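 MV4-11 cells were treated with increasing concentrations for 24 h. Cells were then harvested, fixed and stained with propidium iodide before flow cytometric cell cycle analysis.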

Cytochrome P450 3A4 = Cytochrome P450 3A4 (Homo sapiens, UniProt P08684); test: Inhibition of CYP3A4 in human liver microsomes using midazolam as substrate in presence of NADPH; assay type: ADME
In short: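 Human liver microsomes with NADPH and isoform-specific probe substrate (midazolam CYP3A4, dextromethorphan CYP2D6, ethoxyresorufin CYP1A, tolbutamide CYP2C9, mephenytoin CYP2C19); IC50 reported in µM.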

[6] = target: Voltage-gated inwardly rectifying potassium channel KCNH2 (Homo sapiens, UniProt Q12809); test: Inhibition of human ERG expressed in CHO cells by patch clamp electrophysiology; assay type: cell-based
In short: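 Cardiac toxicity assay in CHO cells expressing hERG; IC50 determined.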

[7] = Apparent permeability co-efficient from apical to basolateral side in human Caco2 cells; assay type: ADME, cell-based; settings: Caco-2
In short: (§2)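 Caco-2 monolayer assay measuring the apparent permeability coefficient (P_app, 10^-6 cm/s) in the A→B and B→A directions. Efflux ratio is the mean P_app B-A divided by the mean P_app A-B.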

[8] = Apparent permeability co-efficient from basolateral to apical side in human Caco2 cells; assay type: ADME, cell-based; settings: Caco-2; in short: as §2
[9] = Cmax in albino Wistar rat at 5 mg/kg, iv up to 24 hrs by LC-MS/MS analysis; assay type: ADME, organism-based; design: dose 5 mg/kg, route intravenous; settings: in vivo
[10] = Half-life in albino Wistar rat at 5 mg/kg, iv up to 24 hrs by LC-MS/MS analysis; assay type: ADME, organism-based; settings: in vivo
In short: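 Single-dose pharmacokinetics in male albino Wistar rats, 5 mg/kg IV.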

[11] = AUC (0 to t) in albino Wistar rat at 20 mg/kg administered via oral gavage measured up to 24 hrs by LC-MS/MS analysis; assay type: ADME, organism-based; design: dose 20 mg/kg, time < 24 hr, route oral; settings: in vivo
[12] = Oral bioavailability in albino Wistar rat at 20 mg/kg measured up to 24 hrs by LC-MS/MS analysis; assay type: ADME, organism-based; settings: in vivo
In short: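 Single-dose pharmacokinetics in male animals: albino Wistar rats given 5 mg/kg IV or 20 mg/kg PO, and BALB/c mice given 2 mg/kg IV or 10 mg/kg PO.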

[13] = Clearance in BALB/c mouse at 2 mg/kg, iv up to 24 hrs by LC-MS/MS analysis; assay type: ADME, organism-based; settings: in vivo
[14] = AUC (0 to t) in BALB/c mouse at 2 mg/kg, iv up to 24 hrs by LC-MS/MS analysis; assay type: ADME, organism-based; design: dose 2 mg/kg, time < 24 hr, route intravenous; settings: in vivo
[15] = Half life in BALB/c mouse at 2 mg/kg, iv up to 24 hrs by LC-MS/MS analysis; assay type: ADME, organism-based; settings: in vivo
In short: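 Single-dose pharmacokinetics in male BALB/c mice, 2 mg/kg IV or 10 mg/kg PO.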

[16] = AUC (0 to t) in BALB/c mouse at 10 mg/kg administered via oral gavage measured up to 24 hrs by LC-MS/MS analysis; assay type: ADME, organism-based; design: dose 10 mg/kg, time < 24 hr, route oral; settings: in vivo
MV4-11 [17] = test: Antitumor activity against human MV4-11 cells xenografted in nude BALB/c mouse assessed as tumor growth inhibition at 100 mg/kg, po qd administered for 33 consecutive days and left untreated for another 50 days; assay type: functional, organism-based
MV4-11 [18] = test: Antitumor activity against human MV4-11 cells xenografted in nude BALB/c mouse assessed as tumor growth inhibition at 100 mg/kg, po qd administered for 33 consecutive days measured on day 50; assay type: functional, organism-based
Mus musculus = test: Toxicity in nude BALB/c mouse xenografted with human MV4-11 cells assessed as overt toxicity at 100 mg/kg, po qd for 33 consecutive days and left untreated for another 50 days; assay type: organism-based; settings: in vivo, 1200 h
[19] = target: Dual specificity tyrosine-phosphorylation-regulated kinase 2 (Homo sapiens) (UniProt Q92630); test: Inhibition of full-length human DYRK2 (1 to 528 amino acid residues) expressed in mammalian expression system at 1 uM in presence of [gamma-33P]-ATP […]
In short: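 Broad kinome panel of 369 kinases screened at 1 µM test concentration.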

MV4-11 [20] = test: Cell cycle arrest in human MV4-11 cells assessed as accumulation at sub-G1 phase at 0.04 uM after 24 hrs by propidium iodide staining based flow cytometry (reference value: 1.99%); assay type: functional
MV4-11 [21] = test: Cell cycle arrest in human MV4-11 cells assessed as accumulation at G1 phase at 0.04 uM after 24 hrs by propidium iodide staining based flow cytometry (reference value: 61.01%); assay type: functional
MV4-11 [22] = test: Cell cycle arrest in human MV4-11 cells assessed as accumulation at G2/M phase at 0.04 uM after 24 hrs by propidium iodide staining based flow cytometry (reference value: 17.94%); assay type: functional
MV4-11 [23] = test: Cell cycle arrest in human MV4-11 cells assessed as accumulation at sub-G1 phase at 0.20 uM after 24 hrs by propidium iodide staining based flow cytometry (reference value: 1.99%); assay type: functional
MV4-11 [24] = test: Cell cycle arrest in human MV4-11 cells assessed as accumulation at G1 phase at 0.20 uM after 24 hrs by propidium iodide staining based flow cytometry (reference value: 61.01%); assay type: functional
MV4-11 [25] = test: Cell cycle arrest in human MV4-11 cells assessed as accumulation at S phase at 0.40 uM after 24 hrs by propidium iodide staining based flow cytometry (reference value: 19.07%); assay type: functional
MV4-11 [26] = test: Effect on total Rb protein levels in human MV4-11 cells at GI50 after 12 to 24 hrs by Western blot analysis; assay type: cell-based
In short: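 MV4-11 cells were treated for 12 or 24 h, then analysed by Western blot for Rb, including phospho-Ser780. β-Actin served as the loading control. Data are representative of two independent experiments.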

Sequence of Dual specificity tyrosine-phosphorylation-regulated kinase 2 (Homo sapiens) (Q92630 whole entry, the tested form may be a part): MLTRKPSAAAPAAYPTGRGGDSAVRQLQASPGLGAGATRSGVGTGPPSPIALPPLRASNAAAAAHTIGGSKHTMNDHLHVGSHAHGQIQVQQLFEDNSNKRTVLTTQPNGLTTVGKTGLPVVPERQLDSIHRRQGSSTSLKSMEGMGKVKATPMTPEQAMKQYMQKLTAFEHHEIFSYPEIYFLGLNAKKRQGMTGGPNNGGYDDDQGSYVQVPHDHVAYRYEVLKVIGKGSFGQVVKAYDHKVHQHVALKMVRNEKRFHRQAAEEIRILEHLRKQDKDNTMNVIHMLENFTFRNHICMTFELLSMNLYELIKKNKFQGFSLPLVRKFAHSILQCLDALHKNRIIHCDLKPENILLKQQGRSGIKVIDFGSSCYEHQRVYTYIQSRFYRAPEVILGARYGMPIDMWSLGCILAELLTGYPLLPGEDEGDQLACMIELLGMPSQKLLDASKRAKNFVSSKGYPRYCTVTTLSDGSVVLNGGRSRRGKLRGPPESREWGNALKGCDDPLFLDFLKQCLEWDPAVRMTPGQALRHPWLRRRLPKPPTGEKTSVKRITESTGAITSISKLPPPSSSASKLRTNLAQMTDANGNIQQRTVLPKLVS
Sequence of Voltage-gated inwardly rectifying potassium channel KCNH2 (Q12809 whole entry): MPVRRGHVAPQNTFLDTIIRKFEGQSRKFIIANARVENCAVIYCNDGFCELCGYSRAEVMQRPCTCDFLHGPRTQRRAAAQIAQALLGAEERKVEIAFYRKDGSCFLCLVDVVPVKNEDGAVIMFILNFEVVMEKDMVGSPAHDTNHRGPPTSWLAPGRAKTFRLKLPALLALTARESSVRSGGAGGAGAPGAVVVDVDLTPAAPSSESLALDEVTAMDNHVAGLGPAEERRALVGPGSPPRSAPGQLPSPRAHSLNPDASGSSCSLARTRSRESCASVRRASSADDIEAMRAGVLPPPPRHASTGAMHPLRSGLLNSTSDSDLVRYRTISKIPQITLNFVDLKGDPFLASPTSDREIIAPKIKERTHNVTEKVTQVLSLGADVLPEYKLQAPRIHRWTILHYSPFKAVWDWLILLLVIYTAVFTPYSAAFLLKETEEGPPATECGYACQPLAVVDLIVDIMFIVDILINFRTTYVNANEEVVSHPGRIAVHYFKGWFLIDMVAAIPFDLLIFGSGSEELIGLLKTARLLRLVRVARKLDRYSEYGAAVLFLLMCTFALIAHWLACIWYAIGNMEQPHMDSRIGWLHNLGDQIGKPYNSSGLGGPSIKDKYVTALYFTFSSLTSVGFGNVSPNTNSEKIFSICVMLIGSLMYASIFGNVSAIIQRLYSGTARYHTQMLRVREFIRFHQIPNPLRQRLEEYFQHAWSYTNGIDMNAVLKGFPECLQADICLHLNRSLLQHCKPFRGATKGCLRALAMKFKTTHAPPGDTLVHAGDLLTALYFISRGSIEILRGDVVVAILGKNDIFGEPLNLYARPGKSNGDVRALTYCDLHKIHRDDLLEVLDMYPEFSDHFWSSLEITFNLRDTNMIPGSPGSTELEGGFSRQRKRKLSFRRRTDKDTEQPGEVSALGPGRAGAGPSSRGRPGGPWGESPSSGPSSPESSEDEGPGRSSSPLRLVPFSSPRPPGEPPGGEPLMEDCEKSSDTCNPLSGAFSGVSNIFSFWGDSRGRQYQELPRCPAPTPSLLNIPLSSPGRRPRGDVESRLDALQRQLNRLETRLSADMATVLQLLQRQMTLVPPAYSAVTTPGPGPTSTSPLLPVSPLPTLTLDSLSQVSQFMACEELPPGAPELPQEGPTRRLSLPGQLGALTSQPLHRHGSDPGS
Sequence of Cyclin-dependent kinase 4/cyclin D1 (P11802 whole entry): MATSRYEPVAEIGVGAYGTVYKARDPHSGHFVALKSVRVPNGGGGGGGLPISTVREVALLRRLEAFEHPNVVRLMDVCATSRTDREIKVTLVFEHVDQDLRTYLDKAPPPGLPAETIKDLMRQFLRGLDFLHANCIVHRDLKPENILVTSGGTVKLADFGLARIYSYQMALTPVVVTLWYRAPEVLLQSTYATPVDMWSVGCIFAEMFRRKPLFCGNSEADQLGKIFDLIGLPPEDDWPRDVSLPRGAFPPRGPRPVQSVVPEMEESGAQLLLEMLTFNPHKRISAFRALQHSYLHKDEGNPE
Sequence of Cyclin-dependent kinase 4/cyclin D1 (P24385 whole entry, further chain): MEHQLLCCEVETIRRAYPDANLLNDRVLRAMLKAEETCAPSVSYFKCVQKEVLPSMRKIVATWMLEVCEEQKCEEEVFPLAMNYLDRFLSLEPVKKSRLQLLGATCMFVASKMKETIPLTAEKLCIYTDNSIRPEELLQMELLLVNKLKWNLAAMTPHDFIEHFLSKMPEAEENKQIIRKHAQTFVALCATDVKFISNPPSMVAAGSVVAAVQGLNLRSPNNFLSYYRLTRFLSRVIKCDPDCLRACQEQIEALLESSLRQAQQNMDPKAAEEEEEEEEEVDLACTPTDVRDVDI
Sequence of CDK9/cyclin T1 (O60563 whole entry): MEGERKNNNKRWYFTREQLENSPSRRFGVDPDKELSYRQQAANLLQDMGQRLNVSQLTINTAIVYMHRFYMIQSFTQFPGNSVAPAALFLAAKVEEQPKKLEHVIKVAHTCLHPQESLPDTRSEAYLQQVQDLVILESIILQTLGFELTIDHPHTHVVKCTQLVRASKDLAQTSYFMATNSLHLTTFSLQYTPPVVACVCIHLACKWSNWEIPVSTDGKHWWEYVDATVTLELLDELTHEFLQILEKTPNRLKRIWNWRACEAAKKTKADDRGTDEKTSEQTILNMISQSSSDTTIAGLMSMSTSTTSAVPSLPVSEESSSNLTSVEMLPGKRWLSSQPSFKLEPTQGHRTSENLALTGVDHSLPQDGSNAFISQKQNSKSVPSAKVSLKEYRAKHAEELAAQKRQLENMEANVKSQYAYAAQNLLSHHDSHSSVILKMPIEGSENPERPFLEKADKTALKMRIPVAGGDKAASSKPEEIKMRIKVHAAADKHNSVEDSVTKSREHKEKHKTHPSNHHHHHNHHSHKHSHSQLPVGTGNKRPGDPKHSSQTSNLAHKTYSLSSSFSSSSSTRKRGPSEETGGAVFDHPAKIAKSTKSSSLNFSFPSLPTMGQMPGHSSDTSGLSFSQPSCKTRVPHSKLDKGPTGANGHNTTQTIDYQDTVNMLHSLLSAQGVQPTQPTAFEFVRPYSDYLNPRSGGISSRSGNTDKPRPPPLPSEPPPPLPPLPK
Sequence of CDK9/cyclin T1 (P50750 whole entry): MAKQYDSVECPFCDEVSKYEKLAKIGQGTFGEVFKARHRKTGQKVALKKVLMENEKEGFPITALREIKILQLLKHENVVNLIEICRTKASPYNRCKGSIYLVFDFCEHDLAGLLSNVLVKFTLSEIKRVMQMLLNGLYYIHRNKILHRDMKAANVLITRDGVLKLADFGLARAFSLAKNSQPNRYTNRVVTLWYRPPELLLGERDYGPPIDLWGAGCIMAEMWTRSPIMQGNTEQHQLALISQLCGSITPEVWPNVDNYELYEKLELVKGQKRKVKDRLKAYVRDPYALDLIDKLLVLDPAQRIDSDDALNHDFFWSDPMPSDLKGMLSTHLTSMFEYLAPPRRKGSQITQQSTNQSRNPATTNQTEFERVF
Sequence of CDK6/cyclin D3 (P30281 whole entry): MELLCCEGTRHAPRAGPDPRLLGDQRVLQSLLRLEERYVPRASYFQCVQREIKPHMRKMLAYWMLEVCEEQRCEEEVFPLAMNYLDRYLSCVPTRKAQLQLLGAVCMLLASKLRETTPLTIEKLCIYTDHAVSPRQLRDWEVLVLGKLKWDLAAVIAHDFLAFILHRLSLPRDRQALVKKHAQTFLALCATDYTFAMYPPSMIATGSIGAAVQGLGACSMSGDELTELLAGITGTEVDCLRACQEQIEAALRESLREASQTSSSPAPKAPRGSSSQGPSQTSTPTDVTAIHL
Sequence of CDK6/cyclin D3 (Q00534 whole entry): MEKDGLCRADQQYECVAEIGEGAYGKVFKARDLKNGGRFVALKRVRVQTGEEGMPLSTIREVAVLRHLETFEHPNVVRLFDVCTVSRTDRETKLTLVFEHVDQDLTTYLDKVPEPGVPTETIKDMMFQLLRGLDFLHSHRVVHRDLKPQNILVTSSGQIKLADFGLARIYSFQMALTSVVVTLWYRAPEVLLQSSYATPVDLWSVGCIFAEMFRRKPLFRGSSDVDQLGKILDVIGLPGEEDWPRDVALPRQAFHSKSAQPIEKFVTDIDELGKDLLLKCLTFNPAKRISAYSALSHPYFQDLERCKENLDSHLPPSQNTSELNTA
Sequence of Cytochrome P450 3A4 (P08684 whole entry, canonical isoform): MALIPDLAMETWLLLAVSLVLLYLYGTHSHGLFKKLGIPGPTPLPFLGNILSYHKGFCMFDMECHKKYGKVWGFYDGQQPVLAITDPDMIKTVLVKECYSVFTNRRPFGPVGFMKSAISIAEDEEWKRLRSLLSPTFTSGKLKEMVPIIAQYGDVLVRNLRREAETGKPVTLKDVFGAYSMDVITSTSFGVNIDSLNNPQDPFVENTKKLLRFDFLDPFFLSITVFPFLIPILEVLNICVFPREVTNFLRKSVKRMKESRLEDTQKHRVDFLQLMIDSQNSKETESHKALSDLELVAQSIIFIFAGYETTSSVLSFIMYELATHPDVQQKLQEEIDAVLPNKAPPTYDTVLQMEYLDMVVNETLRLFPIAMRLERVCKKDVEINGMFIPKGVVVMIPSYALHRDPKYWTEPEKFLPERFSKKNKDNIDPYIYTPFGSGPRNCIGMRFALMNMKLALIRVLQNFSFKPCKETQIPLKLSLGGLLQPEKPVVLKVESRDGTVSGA

Structure (SMILES): Cc1nc(NC2CCCC2)sc1-c1ccnc(Nc2ccc(N3CCOCC3)cn2)n1
- pKi [1]: 8.40
- pKi (CDK6/cyclin D3): 7.52
- Ki(app) [2]: inactive
- pKi (CDK9/cyclin T1): < 5.30
- Ratio Ki (Homo sapiens [3]): > 1200
- Ratio Ki (Homo sapiens [4]): 156
- GI50 (MDA-MB-468): > 10 µM
- Activity (MV4-11 [5]): 5.75%
- pIC50 (Cytochrome P450 3A4): < 4.60
- pIC50 [6]: < 5.00
- Papp A→B [7]: 10.1 ×10⁻⁶ cm/s
- Papp B→A [8]: 3.98 ×10⁻⁶ cm/s
- Cmax [9]: 38.8 µM
- half-life [10]: 4.2 h
- AUC(0-t) at 24 h [11]: 15.9 µM·h
- bioavailability [12]: 25.1 to 27%
- clearance [13]: 58.3 mL/min/kg
- AUC(0-t) at 24 h [14]: 1.2 µM·h
- half-life [15]: 1.7 h
- AUC(0-t) at 24 h [16]: 5.9 µM·h
- TGI (MV4-11 [17]): Active
- TGI (MV4-11 [18]): Active
- Activity (Mus musculus): Non-Toxic
- inhibition [19]: Active

Structure (SMILES): CC(=O)c1c(C)c2cnc(Nc3ccc(N4CCNCC4)cn3)nc2n(C2CCCC2)c1=O [PALBOCICLIB]
- Activity (MV4-11 [20]): 2.66%
- Activity (MV4-11 [21]): 68.17%
- Activity (MV4-11 [22]): 13.4%
- Activity (MV4-11 [23]): 4.22%
- Activity (MV4-11 [24]): 80.66%
- Activity (MV4-11 [25]): 6.02%
- GI50 (MDA-MB-468): 5.96 µM
- Activity (MV4-11 [26]): Toxic
- Activity (MV4-11 [5]): 4.12%
